Published values from different studies.
Protocols differ between the studies behind these lines.
Target: Serine/threonine-protein kinase BRSK1 (BRSK1, Homo sapiens, UniProt Q8TDC3)
Sequence (Q8TDC3 1-778, as in one of the studies): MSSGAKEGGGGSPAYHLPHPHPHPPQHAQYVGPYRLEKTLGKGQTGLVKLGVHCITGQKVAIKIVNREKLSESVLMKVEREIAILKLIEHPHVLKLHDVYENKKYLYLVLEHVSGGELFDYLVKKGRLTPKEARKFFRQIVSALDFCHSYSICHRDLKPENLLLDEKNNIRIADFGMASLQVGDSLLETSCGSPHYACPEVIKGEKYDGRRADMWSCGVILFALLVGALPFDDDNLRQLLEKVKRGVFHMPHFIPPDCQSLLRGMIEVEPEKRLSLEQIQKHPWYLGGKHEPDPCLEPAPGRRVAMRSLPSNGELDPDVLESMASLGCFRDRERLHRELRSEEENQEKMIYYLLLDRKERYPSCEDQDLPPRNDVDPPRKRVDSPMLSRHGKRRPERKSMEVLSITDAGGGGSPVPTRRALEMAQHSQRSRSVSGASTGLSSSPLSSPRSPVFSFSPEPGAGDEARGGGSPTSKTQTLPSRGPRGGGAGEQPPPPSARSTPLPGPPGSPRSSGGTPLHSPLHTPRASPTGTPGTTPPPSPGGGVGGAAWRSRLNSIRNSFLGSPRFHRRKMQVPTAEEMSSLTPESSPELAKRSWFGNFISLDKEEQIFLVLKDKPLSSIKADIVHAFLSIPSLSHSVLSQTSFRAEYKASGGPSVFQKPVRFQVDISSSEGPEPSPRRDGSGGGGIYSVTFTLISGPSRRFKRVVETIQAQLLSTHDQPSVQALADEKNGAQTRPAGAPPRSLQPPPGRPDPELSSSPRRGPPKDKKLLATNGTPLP

Structure (SMILES) | observed | action | technique | concentration | endpoint | value
CC(C)(C)c1cc(C=C(C#N)C#N)cc(Br)c1O | enzyme activity | inhibitor | – | 0.5 µM | remaining activity | 94%
Cn1cncc1[C@@](O)(COc1ccc(C#N)cc1-c1ccc(OC(F)(F)F)cc1)c1ccc(C#N)cc1 | cell-free assay | – | competition with immobilised ligand | 1 µM | remaining binding | 86%
Cn1cc(-c2cccc(N3CCc4c(sc5c4CC(C)(C)C5)C3=O)c2CO)cc(Nc2ccncn2)c1=O | enzyme activity | inhibitor | – | 1 µM | inhibition | 3%
COc1ncccc1-c1cnn2ccc(N3CCN(C(=O)OC(C)C)CC3)nc12 | binding | – | competition with immobilised ligand | 1 µM | remaining binding | 93%
Nc1ncc(-c2nc(N3CCOCC3)nc(N3CCOCC3)n2)c(C(F)F)n1 | binding | – | competition with immobilised ligand | 10 µM | remaining binding | 91%
O=c1[nH]c2ccccc2n1C1CCN(Cc2ccc(-c3[nH]c4cc5ncnc5cc4nc3-c3ccccc3)cc2)CC1 | cell-free assay | – | – | 0.5 µM | remaining signal | 98.3%
N#CC1(c2ccccn2)CCN(Cc2cc(C(=O)O)c(=O)n3ccccc23)CC1 | cell-free assay | – | competition with immobilised ligand | 1 µM | remaining binding | 100%
Cc1nn(C)cc1-c1nc2c(N3CCN(Cc4ccc(Cl)cc4)CC3)c(Cl)cnc2[nH]1 | binding | – | competition with immobilised ligand | 1 µM | remaining binding | 100%
Cn1cc(-c2cc(F)cc(N3CCn4c(cc5c4CCCC5)C3=O)c2CO)cc(Nc2ccc(N3CCN(C4COC4)CC3)cn2)c1=O | enzyme activity | inhibitor | – | 0.1 µM | inhibition | 12%
